In ChEMBL document CHEMBL1124049, “Synthesis and biological characterization of pyridohomotropanes. Structure-activity relationships of conformationally restricted nicotinoids” (J Med Chem, 1988):

What was measured:
[1] = biological target: Neuronal acetylcholine receptor; experiment: Inhibition of [3H]MCC binding to rat brain membranes; format: cell membranes, Membrane
Method in brief: (§1)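 Membranes from whole rat brain or Torpedo electric organ, homogenized in 30 volumes 0.05 M NaH2PO4 pH 7.0 and spun at 50000g for 30 min. Each tube held 2 mg brain protein or 1 mg electric organ protein, 1 × 10⁻⁹ M radioligand (final), and varied agent concentrations in 0.05 M NaPO4 pH 7.0.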

Rattus norvegicus [2] = species: Rattus norvegicus; experiment: Potency for prostration assay, relative to PHT; format: functional
Acetylcholine receptor [3] = biological target: T1, Acetylcholine receptor (Torpedo californica, UniProt P02710+P02712+P02714+P02718); experiment: inhibition of (-)-[3H]nicotine binding to torpedo electroplax membranes; method in brief: as §1
T1 sequence (P02710 whole entry): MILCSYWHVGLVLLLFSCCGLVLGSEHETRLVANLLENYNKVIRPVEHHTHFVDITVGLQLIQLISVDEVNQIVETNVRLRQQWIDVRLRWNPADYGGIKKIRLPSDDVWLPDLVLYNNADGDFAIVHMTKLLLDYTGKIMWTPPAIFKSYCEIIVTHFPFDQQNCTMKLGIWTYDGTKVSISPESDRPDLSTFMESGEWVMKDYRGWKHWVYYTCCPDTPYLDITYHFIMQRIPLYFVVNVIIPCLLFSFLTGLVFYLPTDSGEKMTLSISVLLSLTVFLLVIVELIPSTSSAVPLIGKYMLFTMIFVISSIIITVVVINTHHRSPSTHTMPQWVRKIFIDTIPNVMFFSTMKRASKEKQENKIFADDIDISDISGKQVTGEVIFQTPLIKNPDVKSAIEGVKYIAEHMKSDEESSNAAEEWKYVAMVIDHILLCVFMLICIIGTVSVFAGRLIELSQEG
T1 sequence (P02712 whole entry): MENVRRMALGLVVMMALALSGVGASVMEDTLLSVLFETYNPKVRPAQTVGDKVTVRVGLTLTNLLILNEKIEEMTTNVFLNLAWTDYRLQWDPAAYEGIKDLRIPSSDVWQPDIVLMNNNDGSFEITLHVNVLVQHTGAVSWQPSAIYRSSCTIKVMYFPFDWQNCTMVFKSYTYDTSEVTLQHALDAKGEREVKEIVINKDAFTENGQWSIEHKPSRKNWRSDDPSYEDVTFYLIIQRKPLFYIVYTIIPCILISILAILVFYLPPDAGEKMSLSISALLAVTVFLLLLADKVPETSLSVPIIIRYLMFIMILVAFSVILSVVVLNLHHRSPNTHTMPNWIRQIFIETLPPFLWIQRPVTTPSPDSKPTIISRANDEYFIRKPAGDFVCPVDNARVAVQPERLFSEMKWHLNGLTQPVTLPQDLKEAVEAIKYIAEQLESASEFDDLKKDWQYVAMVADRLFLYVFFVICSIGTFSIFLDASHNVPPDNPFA
T1 sequence (P02718 whole entry): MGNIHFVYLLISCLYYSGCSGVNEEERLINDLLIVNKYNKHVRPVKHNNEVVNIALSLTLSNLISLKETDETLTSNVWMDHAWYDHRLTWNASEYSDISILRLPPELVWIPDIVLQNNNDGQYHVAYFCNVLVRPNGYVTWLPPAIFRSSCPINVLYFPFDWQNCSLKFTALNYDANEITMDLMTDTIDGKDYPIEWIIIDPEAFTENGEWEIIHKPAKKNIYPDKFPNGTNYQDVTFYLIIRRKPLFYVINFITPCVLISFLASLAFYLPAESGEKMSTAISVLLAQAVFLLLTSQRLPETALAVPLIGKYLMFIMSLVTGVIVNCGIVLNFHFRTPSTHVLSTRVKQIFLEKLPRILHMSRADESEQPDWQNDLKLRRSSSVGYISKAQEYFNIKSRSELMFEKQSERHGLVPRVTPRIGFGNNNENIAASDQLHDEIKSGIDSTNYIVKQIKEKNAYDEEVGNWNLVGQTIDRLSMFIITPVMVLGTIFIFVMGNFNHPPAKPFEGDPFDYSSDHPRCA
T1 sequence (P02714 whole entry): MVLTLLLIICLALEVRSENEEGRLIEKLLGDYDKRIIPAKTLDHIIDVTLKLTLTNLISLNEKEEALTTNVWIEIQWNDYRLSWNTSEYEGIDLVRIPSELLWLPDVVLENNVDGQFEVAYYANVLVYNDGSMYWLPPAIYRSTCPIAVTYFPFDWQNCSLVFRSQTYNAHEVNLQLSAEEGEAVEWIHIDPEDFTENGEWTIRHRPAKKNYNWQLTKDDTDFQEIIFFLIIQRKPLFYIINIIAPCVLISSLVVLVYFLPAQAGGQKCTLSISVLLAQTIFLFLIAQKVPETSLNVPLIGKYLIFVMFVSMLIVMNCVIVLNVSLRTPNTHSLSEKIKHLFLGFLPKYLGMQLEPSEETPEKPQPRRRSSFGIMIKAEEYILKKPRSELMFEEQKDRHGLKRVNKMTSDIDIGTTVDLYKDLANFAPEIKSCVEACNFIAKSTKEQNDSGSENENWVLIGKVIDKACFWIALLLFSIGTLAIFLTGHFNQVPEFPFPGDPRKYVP

[4] = biological target: Neuronal acetylcholine receptor; experiment: Inhibition of (-)-[3H]nicotine binding to rat brain membranes; format: cell membranes, Membrane; method in brief: as §1
Rattus norvegicus [5] = species: Rattus norvegicus; experiment: Effective dose required to produce prostration after injection into rat's fourth ventricle; format: functional
Method in brief: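 Rats given various doses into the fourth ventricle through chronically implanted cannulae, in 1 μL. Prostration of the limbs was scored, from hind-limb prostration with forelimb weakness up to prostration of all four limbs.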

Acetylcholine receptor [6] = biological target: T1, Acetylcholine receptor; experiment: Inhibition of [3H]MCC binding to torpedo electroplax membranes; method in brief: as §1

## CN1C2CCc3ccncc3C1CC2 (centres undefined)
[1]
  IC50: 3000 nM
Rattus norvegicus [2]
  Relative potency: 0.02
Acetylcholine receptor [3]
  IC50: 800 nM
[4]
  IC50: 1000 nM
Rattus norvegicus [5]
  ED50: 500 nmol
Acetylcholine receptor [6]
  IC50: 2000 nM

## c1cc2c(cn1)C1CCC(CC2)N1 (centres undefined)
[1]
  IC50: 10 nM
Rattus norvegicus [2]
  Relative potency: 1
Acetylcholine receptor [3]
  IC50: 1 nM
[4]
  IC50: 5 nM
Rattus norvegicus [5]
  ED50: 10 nmol
Acetylcholine receptor [6]
  IC50: 0.1 nM

## Cc1nccc2c1C1CCC(CC2)N1 (centres undefined)
[1]
  IC50: 700 nM
Rattus norvegicus [2]
  Relative potency: 0.02
Acetylcholine receptor [3]
  IC50: 300 nM
[4]
  IC50: 900 nM
Rattus norvegicus [5]
  ED50: 500 nmol
Acetylcholine receptor [6]
  IC50: 300 nM

## c1cncc([C@@H]2CCCN2)c1 [NORNICOTINE]
Acetylcholine receptor [3]
  IC50: 100 nM
Rattus norvegicus [5]
  ED50: 75 nmol
Acetylcholine receptor [6]
  IC50: 300 nM

## CN1CCC[C@H]1c1cccnc1 [NICOTINE]
Acetylcholine receptor [3]
  IC50: 4 nM
Rattus norvegicus [5]
  ED50: 10 nmol
Acetylcholine receptor [6]
  IC50: 1 nM
